Assay results from ChEMBL document CHEMBL1126958, “Quinolinecarboxylic acids. 3. Synthesis and antibacterial evaluation of 2-substituted-7-oxo-2,3-dihydro-7H-pyrido[1,2,3-de] [1,4]benzothiazine-6-carboxylic acids related to rufloxacin” (J Med Chem, 1993).
In brackets after ≈: the same amount, converted by molar mass.

Key:
[1] = tested on: Staphylococcus aureus; experiment: Minimal inhibitory concentration against […] aureus ATCC 6538 strain; assay type: functional
In short: (§1)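 Agar dilution on TSA agar; compounds added by 2-fold dilution to melted medium at 50 °C just before pouring. Organisms stored at –80 °C, diluted in peptonated water to 1–2 × 10^7 CFU, applied with multipoint inoculator. MIC = lowest concentration preventing visible growth after 24 h at 35 °C.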

[2] = tested on: Enterococcus faecalis; experiment: Minimal inhibitory concentration against Streptococcus faecalis LEP strain; assay type: functional; in short: as §1
[3] = tested on: Escherichia coli; experiment: Minimal inhibitory concentration against Escherichia coli ISF 432 strain; assay type: functional; in short: as §1
[4] = Minimal inhibitory concentration against Shigella enteritidis strain; assay type: functional; in short: as §1
[5] = tested on: Pseudomonas aeruginosa; experiment: Minimal inhibitory concentration against Pseudomonas aeruginosa ATCC 9027 strain; assay type: functional; in short: as §1
[6] = tested on: Proteus vulgaris; experiment: Minimal inhibitory concentration against Proteus vulgaris CNUR6 strain; assay type: functional; in short: as §1
[7] = tested on: Klebsiella pneumoniae; experiment: Minimal inhibitory concentration against Klebsiella pneumoniae ATCC 10031 strain; assay type: functional; in short: as §1
[8] = tested on: Enterobacter cloacae; experiment: Minimal inhibitory concentration against Enterobacter cloacae OMNFI174 strain; assay type: functional; in short: as §1
[9] = Urinary excretion in rat after 0-4 hours of oral administration at 50 mg/kg; assay type: ADME, organism-based; design: dose 50 mg/kg, route oral; conditions: urine
In short: (§2)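 Fasted male Wistar rats, three per group, dosed orally at 50 mg/kg. Urine collected over 0-4, 4-8 and 8-24 h, diluted 1:100 in ultrapure water, then treated with water and 70% perchloric acid, vortexed and centrifuged. Supernatant analysed by HPLC with pH 2.8 KH2PO4/phosphoric acid mobile phase. Result given as % of administered dose excreted.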

[10] = Urinary excretion in rat after 8-24 hours of oral administration at 50 mg/kg; assay type: ADME, organism-based; design: dose 50 mg/kg, route oral; conditions: urine; in short: as §2
[11] = Plasma concentration level in rat after 15 hours of oral administration at 50 mg/kg; assay type: ADME, organism-based; design: dose 50 mg/kg, route oral
In short: (§3)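 Fasted male Wistar rats, three per group, single oral dose 50 mg/kg. Plasma taken at timed points, deproteinized with 70% perchloric acid, vortexed, centrifuged; supernatant analysed by HPLC, mobile-phase buffer 0.01 M KH2PO4 brought to pH 2.8 with phosphoric acid. Values as mean ± error over the group.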

[12] = Plasma concentration level in rat after 4 hours of oral administration at 50 mg/kg; assay type: ADME, organism-based; design: dose 50 mg/kg, route oral; in short: as §3
[13] = Urinary excretion in rat after 4-8 hours of oral administration at 50 mg/kg; assay type: ADME, organism-based; design: dose 50 mg/kg, route oral; conditions: urine; in short: as §2
[14] = Plasma concentration level in rat after 1 hour of oral administration at 50 mg/kg; assay type: ADME, organism-based; design: dose 50 mg/kg, route oral; in short: as §3

Row | SMILES | MIC [1] [mg/L] | MIC [2] [mg/L] | MIC [3] [mg/L] | MIC [4] [mg/L] | MIC [5] [mg/L] | MIC [6] [mg/L] | MIC [7] [mg/L] | MIC [8] [mg/L] | concentration at 15 h [11] [µg/mL] | concentration at 4 h [12] [µg/mL] | concentration at 1 h [14] [µg/mL] | dose excreted [9] [%] | dose excreted [10] [%] | dose excreted [13] [%]
1 | CC1Cn2cc(C(=O)O)c(=O)c3cc(F)c(Cl)c(c32)S1 (stereo unspecified) | 2 (≈ 6.37 µM) | 32 (≈ 102 µM) | 0.12 (≈ 0.382 µM) | 4 (≈ 12.7 µM) | 32 (≈ 102 µM) | > 64 | 8 (≈ 25.5 µM) | 2 (≈ 6.37 µM) |  |  |  |  |  | 
2 | CC1CN(c2c(F)cc3c(=O)c(C(=O)O)cn4c3c2SC(C)C4)CC(C)N1 (stereo unspecified) | 4 (≈ 10.2 µM) | 64 (≈ 163 µM) | 0.25 (≈ 0.639 µM) | 4 (≈ 10.2 µM) | 32 (≈ 81.7 µM) | > 64 | 0.25 (≈ 0.639 µM) | 4 (≈ 10.2 µM) |  |  |  |  |  | 
3 | CCNCC1CCN(c2c(F)cc3c(=O)c(C(=O)O)cn4c3c2SC(C)C4)C1 (stereo unspecified) | 4 (≈ 9.86 µM) | 16 (≈ 39.5 µM) | 0.25 (≈ 0.617 µM) | 8 (≈ 19.7 µM) | > 64 | > 64 | 0.25 (≈ 0.617 µM) | 8 (≈ 19.7 µM) |  |  |  |  |  | 
4 | CC1Cn2cc(C(=O)O)c(=O)c3cc(F)c(N4CCNCC4)c(c32)S1 (stereo unspecified) | 8 (≈ 22 µM) | > 64 | 0.25 (≈ 0.688 µM) | 8 (≈ 22 µM) | 64 (≈ 176 µM) | > 64 | 2 (≈ 5.5 µM) | 16 (≈ 44 µM) |  |  |  | 0.37 | 3.12 | 1.92
5 | CC1Cn2cc(C(=O)O)c(=O)c3cc(F)c(-n4ccnc4)c(c32)S1 (stereo unspecified) | 16 (≈ 46.3 µM) | 32 (≈ 92.7 µM) | 0.12 (≈ 0.347 µM) | 4 (≈ 11.6 µM) | 64 (≈ 185 µM) | > 64 | 0.25 (≈ 0.724 µM) | 16 (≈ 46.3 µM) |  |  |  |  |  | 
6 | O=C(O)c1cn2c3c(c(Cl)c(F)cc3c1=O)SC(c1ccc(F)cc1)C2 (stereo unspecified) | 4 (≈ 10.2 µM) | 8 (≈ 20.3 µM) | 0.25 (≈ 0.635 µM) | > 64 | > 64 | > 64 | 0.25 (≈ 0.635 µM) | 8 (≈ 20.3 µM) |  |  |  |  |  | 
7 | O=C(O)c1cn2c3c(c(Cl)c(F)cc3c1=O)SC(c1ccccc1F)C2 (stereo unspecified) | 8 (≈ 20.3 µM) | 4 (≈ 10.2 µM) | 0.5 (≈ 1.27 µM) | > 64 | > 64 | > 64 | 0.5 (≈ 1.27 µM) | > 64 |  |  |  |  |  | 
8 | O=C(O)c1cn2c3c(c(N4CCNCC4)c(F)cc3c1=O)SCC2 |  |  |  |  |  |  |  |  |  |  |  | 2.73 | 11.5 | 5.59
9 | CN1CCN(c2c(F)cc3c(=O)c(C(=O)O)cn4c3c2SCC4)CC1 [RUFLOXACIN] | 1 (≈ 2.75 µM) | 16 (≈ 44 µM) | 0.25 (≈ 0.688 µM) | 2 (≈ 5.5 µM) | 8 (≈ 22 µM) | 4 (≈ 11 µM) | 0.12 (≈ 0.33 µM) | 2 (≈ 5.5 µM) | 0.41 | 4.43 | 7.74 | 2.18 | 15.6 | 10.5

The next lines start with results.

Row | MIC [1] [mg/L] | MIC [2] [mg/L] | MIC [3] [mg/L] | MIC [4] [mg/L] | MIC [5] [mg/L] | MIC [6] [mg/L] | MIC [7] [mg/L] | MIC [8] [mg/L] | concentration at 15 h [11] [µg/mL] | concentration at 4 h [12] [µg/mL] | concentration at 1 h [14] [µg/mL] | SMILES | dose excreted [9] [%] | dose excreted [10] [%] | dose excreted [13] [%]
10 | 32 (≈ 65.4 µM) | 64 (≈ 131 µM) | 8 (≈ 16.3 µM) | > 64 | > 64 | > 64 | > 64 | > 64 |  |  |  | CC1Cn2cc(C(=O)O)c(=O)c3cc(F)c(N4CCN(Cc5ccc(F)cc5F)CC4)c(c32)S1 (stereo unspecified) |  |  | 
11 | 2 (≈ 5.08 µM) | 32 (≈ 81.3 µM) | 2 (≈ 5.08 µM) | > 64 | > 64 | > 64 | 2 (≈ 5.08 µM) | > 64 |  |  |  | O=C(O)c1cn2c3c(c(Cl)c(F)cc3c1=O)SC(c1cccc(F)c1)C2 (stereo unspecified) |  |  | 
12 | 1 (≈ 2.65 µM) | 32 (≈ 84.8 µM) | 0.25 (≈ 0.662 µM) | 2 (≈ 5.3 µM) | 16 (≈ 42.4 µM) | 32 (≈ 84.8 µM) | 0.25 (≈ 0.662 µM) | 4 (≈ 10.6 µM) | 0.27 | 7.61 | 14.1 | CC1Cn2cc(C(=O)O)c(=O)c3cc(F)c(N4CCN(C)CC4)c(c32)S1 (stereo unspecified) | 1.5 | 5.17 | 2.59
13 | 32 (≈ 67.9 µM) | > 64 | 16 (≈ 33.9 µM) | > 64 | > 64 | > 64 | > 64 | > 64 |  |  |  | CC1Cn2cc(C(=O)O)c(=O)c3cc(F)c(N4CCN(Cc5cccc(F)c5)CC4)c(c32)S1 (stereo unspecified) |  |  | 
14 | 4 (≈ 7.67 µM) | 16 (≈ 30.7 µM) | 2 (≈ 3.83 µM) | 8 (≈ 15.3 µM) | > 64 | > 64 | 1 (≈ 1.92 µM) | 8 (≈ 15.3 µM) |  |  |  | CC1Cn2cc(C(=O)O)c(=O)c3cc(F)c(N4CCN(S(=O)(=O)c5ccc(F)cc5)CC4)c(c32)S1 (stereo unspecified) |  |  | 
15 | 0.5 (≈ 1.14 µM) | 2 (≈ 4.54 µM) | 1 (≈ 2.27 µM) | > 64 | > 64 | > 64 | 2 (≈ 4.54 µM) | > 64 |  |  |  | CC1Cn2cc(C(=O)O)c(=O)c3cc(F)c(N4CCN(c5ccccn5)CC4)c(c32)S1 (stereo unspecified) |  |  | 
16 | 16 (≈ 36.1 µM) | 16 (≈ 36.1 µM) | 2 (≈ 4.51 µM) | 32 (≈ 72.2 µM) | > 64 | > 64 | 16 (≈ 36.1 µM) | 32 (≈ 72.2 µM) |  |  |  | O=C(O)c1cn2c3c(c(N4CCNCC4)c(F)cc3c1=O)SC(c1ccc(F)cc1)C2 (stereo unspecified) |  |  | 
17 | 8 (≈ 17.5 µM) | 4 (≈ 8.74 µM) | 8 (≈ 17.5 µM) | > 64 | > 64 | > 64 | > 64 | > 64 |  |  |  | CC1Cn2cc(C(=O)O)c(=O)c3cc(F)c(N4CCN(c5ccc(F)cc5)CC4)c(c32)S1 (stereo unspecified) |  |  | 
18 | 2 (≈ 5.3 µM) | 32 (≈ 84.8 µM) | 4 (≈ 10.6 µM) | 32 (≈ 84.8 µM) | > 64 | 64 (≈ 170 µM) | 1 (≈ 2.65 µM) | 8 (≈ 21.2 µM) |  |  |  | CC1Cn2cc(C(=O)O)c(=O)c3cc(F)c(N4CCCNCC4)c(c32)S1 (stereo unspecified) |  |  | 
19 | 2 (≈ 5.74 µM) | 32 (≈ 91.8 µM) | 0.25 (≈ 0.718 µM) | 16 (≈ 45.9 µM) | > 64 | > 64 | 2 (≈ 5.74 µM) | 16 (≈ 45.9 µM) |  |  |  | CC1Cn2cc(C(=O)O)c(=O)c3cc(F)c(N4CCCC4)c(c32)S1 (stereo unspecified) |  |  | 
20 | 16 (≈ 35 µM) | 64 (≈ 140 µM) | 8 (≈ 17.5 µM) | 64 (≈ 140 µM) | > 64 | > 64 | > 64 | 32 (≈ 69.9 µM) |  |  |  | CN1CCN(c2c(F)cc3c(=O)c(C(=O)O)cn4c3c2SC(c2ccc(F)cc2)C4)CC1 (stereo unspecified) |  |  | 
21 | > 64 | > 64 | 8 (≈ 15.3 µM) | > 64 | > 64 | > 64 | 8 (≈ 15.3 µM) | > 64 |  |  |  | CC1Cn2cc(C(=O)O)c(=O)c3cc(F)c(N4CCN(Cc5ccccc5C(F)(F)F)CC4)c(c32)S1 (stereo unspecified) |  |  | 
22 | 16 (≈ 40.9 µM) | 64 (≈ 164 µM) | 0.5 (≈ 1.28 µM) | 1 (≈ 2.55 µM) | 32 (≈ 81.8 µM) | 64 (≈ 164 µM) | 0.5 (≈ 1.28 µM) | 1 (≈ 2.55 µM) |  |  |  | CC1Cn2cc(C(=O)O)c(=O)c3cc(F)c(N4CCN(C=O)CC4)c(c32)S1 (stereo unspecified) |  |  | 
